Sampled rows, rich in hits. Any-hit rate of the full collection: about 3.5%.
MrgX1 antagonist: antagonists of human MrgX1 receptor | hit rate 1.3% among 310,000 | Q96LB2 | B-score at 10 µM | MRGX1-HEK293 calcium flux, Fluo-4, BAM8-22 antagonism; active compounds read low;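 active = calcium-response B-score plate-corrected more than 3 library SD below zero, starting fluorescence within 5 deviations, no agonist response on first addition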;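 note: peak minus trough fluorescence over baseline after final BAM8-22 challenge near maximal dose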
Target sequence (Q96LB2 whole entry, looked up): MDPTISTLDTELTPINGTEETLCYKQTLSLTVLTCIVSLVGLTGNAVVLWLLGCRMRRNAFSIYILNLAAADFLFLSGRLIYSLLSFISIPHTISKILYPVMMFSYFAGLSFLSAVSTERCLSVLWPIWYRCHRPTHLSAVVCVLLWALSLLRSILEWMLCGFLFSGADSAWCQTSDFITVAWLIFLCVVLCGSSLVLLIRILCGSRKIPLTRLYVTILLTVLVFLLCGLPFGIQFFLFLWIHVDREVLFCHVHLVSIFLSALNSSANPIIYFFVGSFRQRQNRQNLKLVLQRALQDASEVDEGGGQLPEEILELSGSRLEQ
RGS4 pot: RGS4 potentiation or activation. HEK293 M3R/inducible RGS4, carbachol calcium flux Fluo4; active compounds read low. B-score at 10 µM. hit rate 0.92% among 310,000. AID 463111;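 active = B-score of the integrated calcium signal more than 4 SD below the library mean, with starting fluorescence not abnormally high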;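 note: negative B-score means reduced calcium response which marks RGS4 activation or potentiation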
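test system = HEK293 cells with stable M3R and inducible RGS4 | schedule = recording 10 s baseline at 1 Hz, 100 s post-agonist | technique = Fluo4-AM (2 µM) calcium-flux fluorescence, kinetic read | measure = Agonist-evoked peak-minus-minimum fluorescence over baseline, integrated ratio, B score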
RGS4 inh: human RGS4 inhibition | HEK293 M3R/RGS4 inducible, Fluo-4 calcium flux; active compounds read high; triggered by carbachol at its EC20 | B-score at 10 µM | hit rate 0.45% among 310,000 | AID 463165;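 active = B-score, a plate-corrected calcium signal, over three deviations above library mean, with baseline fluorescence within five deviations of library mean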;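 note: RGS4 expression induced by doxycycline in cells with stable M3 receptor; B-score is computed from the integrated fluorescence ratio over baseline after carbachol; higher B-score means a larger calcium signal and so more RGS4 inhibition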
Target sequence (P49798 whole entry, looked up): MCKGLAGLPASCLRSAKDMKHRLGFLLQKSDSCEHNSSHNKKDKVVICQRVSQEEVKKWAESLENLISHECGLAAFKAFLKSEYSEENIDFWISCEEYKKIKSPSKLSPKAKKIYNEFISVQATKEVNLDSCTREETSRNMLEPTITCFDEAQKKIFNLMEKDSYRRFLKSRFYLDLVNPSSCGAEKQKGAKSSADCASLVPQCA
MrgX1 allo act: allosterically activates human MrgX1 receptor signaling; MrgX1-HEK293, Fluo-4 calcium flux, FDSS; active compounds read high; hit rate 0.63% among 310,000; B-score at 10 µM; Q96LB2;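 active = plate-corrected calcium response at least 3 library SD above typical, normal starting fluorescence, not activating the receptor alone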;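 note: compound read alongside a low EC10 to EC30 dose of BAM8-22 agonist; peak minus trough fluorescence over baseline measured at the second addition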
MrgX1 agonist: agonists of human MrgX1 receptor | B-score at 10 µM | hit rate 0.44% among 310,000 | Q96LB2 | MrgX1-HEK293 cells, Fluo-4 calcium fluorescence, agonist mode; active compounds read high | AID 588627;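 active = calcium response B-score plate-corrected fluorescence ratio at least 3 library SD, with starting fluorescence B-score inside 5 SD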
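Material: HEK293 cells stably expressing human MrgX1 receptor | Quantity: 15,000 cells per well | Times: Cells plated overnight, dye loaded 0.5 h 37 °C, 0.5 h room temperature | Measured by: Kinetic Fluo-4 NW fluorescence of intracellular calcium | Control set: Positive and negative controls per plate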
MrgX1 ant reconf: human MrgX1 receptor antagonism, re-confirmation screen; shares compounds with MrgX1 antagonist; MrgX1-HEK293, BAM8-22 calcium flux, Fluo-4; active compounds read low; remaining BAM8-22 calcium response % of control (active compounds read low), % at 10 µM; hit rate 19% among 2,300;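 active = remaining agonist calcium response no higher than 100% minus 3 SD of agonist-only control wells, with starting fluorescence near control levels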;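 note: agonist BAM8-22 given at a near maximal EC90 to ECmax level; peak minus minimum fluorescence divided by baseline after agonist addition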
HEK293 Ca flux: activity in parental HEK293 cells lacking MrgX1. shares compounds with MrgX1 antagonist. fluorescence ratio F(max-min)/F0 at 10 µM. hit rate 2% among 4,000. Fluo-4 calcium fluorescence, FDSS. AID 624111;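 active = duplicate-averaged calcium fluorescence ratio at least three times the standard deviation of buffer wells, a nonspecific response in parental cells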
HEK293 Ca counter: activity in parental HEK293 cells without MrgX1 | fluorescence ratio F(max-min)/F0 at 10 µM | shares compounds with MrgX1 antagonist | hit rate 0.4% among 4,000 | AID 624114 | parental HEK293 calcium flux, Fluo-4 fluorescence ratio; active compounds read high;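 active = calcium fluorescence ratio, averaged over duplicates, at least 3 SD of the buffer-well ratio, meaning a nonspecific response in receptor-free cells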;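 note: untransfected parental HEK293 lacking MrgX1 used as counterscreen for MrgX1 allosteric activators; fluorescence change taken during the second addition on a kinetic imager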
HEK293 Ca cntr2: activity in parental HEK293 cells lacking MrgX1 receptor | shares compounds with MrgX1 antagonist | Fluo-4 calcium fluorescence (FDSS); active compounds read high | fluorescence ratio F(max-min)/F0 at 10 µM | hit rate 8.7% among 4,000 | AID 624115;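 active = calcium fluorescence ratio at least three times the spread of buffer wells, meaning a non-specific response in parental cells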
* = called active by the depositor; i = inactive; x = no result given.

SMILES	MrgX1 antagonist	RGS4 pot	RGS4 inh	MrgX1 allo act	MrgX1 agonist	MrgX1 ant reconf	HEK293 Ca flux	HEK293 Ca counter	HEK293 Ca cntr2
O=C(CSc1nnc(CNC(=O)c2ccc(F)cc2)o1)NCc1ccc2c(c1)OCO2	-7.6*	i	i	i	i	i	i	i	i
COCCNC(=O)c1ccc2c(=O)n(CCOC)c(=O)[nH]c2c1	-6.2*	i	i	i	i	i	i	i	i
CCCCS(=O)(=O)/C=C\C1C2C=CC(C2)C1S(=O)(=O)CCCC (stereo unspecified)	i	i	i	i	i	x	x	x	x
COc1ccc(S(=O)(=O)Nc2ccccc2C(=O)Nc2nc(-c3ccc(F)cc3)cs2)cc1OC	-8.7*	i	i	i	i	i	i	i	i
Cc1cc(NC(=O)c2ccc(N3C(=O)CCC3=O)cc2)no1	-5.3*	i	i	i	i	i	i	i	i
CC(C(=O)O)N(C(=O)c1ccccc1)c1ccc(F)cc1 (stereo unspecified)	-5.5*	i	i	i	i	81%*	i	i	i
COc1ccc(Nc2nc(N)nc(CSc3nccn3C)n2)cc1	-4.9*	i	i	i	i	i	i	i	i
O=C(CCN1CCC(c2ccccc2)C1)c1ccccc1 (stereo unspecified)	-5.2*	i	i	i	i	i	i	i	i
O=C(c1ccc(Cl)c(NC2=NC3CS(=O)(=O)CC3S2)c1)N1CCN(c2ccccc2)CC1 (stereo unspecified)	i	i	i	i	i	x	x	x	x
NC(=O)c1nsc(C(=O)N(c2ccccc2)C(C(=O)NC2CCCCC2)c2ccc(O)cc2)c1N (stereo unspecified)	i	i	i	i	i	x	x	x	x
COc1ccc(NS(=O)(=O)c2cc3c(cc2C)NC(=O)CO3)c(OC)c1	-4.9*	i	i	i	i	i	i	i	i
CC(C)C(=O)N1CCN(c2ccccc2NC(=O)COc2ccccc2)CC1	i	i	i	i	i	x	x	x	x
COc1ccc2c(c1OC)C(=O)OC2Nc1nc(-c2cc3cc(Br)ccc3oc2=O)cs1 (stereo unspecified)	i	i	i	i	i	x	x	x	x
Nc1nc(Nc2ccccc2)nc2ccccc12	i	i	i	i	i	x	x	x	x
O=C(NCc1ccc2c(c1)OCO2)c1ccc(Br)cc1	i	i	i	i	i	x	x	x	x
CC1CCN(CC(=O)NC2CCCCC2)CC1	i	i	i	i	i	x	x	x	x
Cc1cccc(CN2CCN(C(=S)Nc3ccccc3)CC2)c1	-5*	i	i	i	i	i	i	i	i
Cc1cc(C)c2ccc3c(C)c(C)nc3c2[nH]1	i	i	i	i	i	x	x	x	x
Cc1ccc(C(=O)Nc2ccc(S(=O)(=O)N3CCc4ccccc4C3)cc2)o1	i	i	i	i	i	x	x	x	x
N#Cc1cc(NC2CCCC2)c([N+](=O)[O-])cc1C#N	-12*	i	i	i	i	i	i	i	i
COc1ccc2c(c1)CC/C2=N\NC(=O)c1ccccc1	-18*	i	i	i	i	i	i	i	i
Cc1cc(NC(=O)c2ccc(NC(=O)C3CCCO3)cc2)ccc1Br (stereo unspecified)	i	i	i	i	i	x	x	x	x
N#CC1=C(N)Oc2cc3ccccc3cc2C1c1cccnc1 (stereo unspecified)	i	i	i	i	i	x	x	x	x
CC(=O)Nc1ccc(S(=O)(=O)Nc2cc(C)c(-n3nc4ccccc4n3)cc2O)cc1	-5.2*	i	i	i	i	i	i	i	i
CC(C)Cc1ccc(C(C)C(=O)Nc2ccc(O)cc2)cc1 (stereo unspecified)	-8.2*	i	i	i	i	i	i	i	66*
SMILES	MrgX1 antagonist	RGS4 pot	RGS4 inh	MrgX1 allo act	MrgX1 agonist	MrgX1 ant reconf	HEK293 Ca flux	HEK293 Ca counter	HEK293 Ca cntr2
O=C(COc1ccc(Cl)cc1)NCCc1ccccn1	-5.2*	i	i	i	i	85%*	i	i	i
CCCCc1nn2c(N)c(/C=C3\C=Nc4ccccc43)c(=O)nc2s1	i	i	i	i	i	x	x	x	x
CCNC(=S)N/N=C/c1ccc(OCC(=O)Nc2ccc(C)cc2)cc1	-10*	i	i	i	i	i	i	i	i
COc1ccc2oc(C(=O)Nc3ccc(N4CCOCC4)cc3)c(C)c2c1	i	i	i	i	i	x	x	x	x
CCCN(CCC)S(=O)(=O)c1ccc(C(=O)Nc2nc3c(s2)CCc2ccccc2-3)cc1	-5.2*	i	i	i	i	i	i	i	i
Cc1ccc(S(=O)(=O)NC(=O)c2ccccc2)cc1C(C)C	-8.1*	i	i	i	i	i	i	i	i
CC(=O)NCCn1c(SCC(=O)NCCC2=CCCCC2)nc2ccccc2c1=O	i	i	i	i	i	x	x	x	x
CC(=O)N=c1sc2ccccc2n1C	i	i	i	i	i	x	x	x	x
CCC(C)(C)NC(=O)C(c1ccc(OC)cc1)N(C(=O)CCC(=O)Nc1cc(C)on1)C(C)(C)C (stereo unspecified)	i	i	i	i	i	x	x	x	x
CCOC(=O)Cn1c(=O)cc(C)c2ccccc21	-8.5*	i	i	i	i	i	i	i	i
COc1ccc(CCNC(=O)[C@H](CC(C)C)NC(=O)N2CCn3c2nc2ccccc23)cc1OC	i	i	i	i	i	x	x	x	x
Cc1ccccc1NC(=S)NCc1ccc2c(c1)cc(C)n2C	-5.3*	i	i	i	i	i	i	i	i
CN1C(=O)C(C)(C)c2cc(S(=O)(=O)N3CCN(c4cccc(Cl)c4)CC3)ccc21	i	i	i	i	i	x	x	x	x
Cc1ccc(-c2noc(C3CCN(C(=O)Nc4ccc(C#N)cc4)CC3)n2)o1	-4.6*	i	i	i	i	76%*	i	i	i
CCOC(=O)c1cnc(SC)nc1Oc1cccc(NC(=O)c2ccc(Cl)cc2)c1	i	i	i	i	i	x	x	x	x
Cc1ccc(NC(=S)NCCSc2ccc(Cl)cc2)c(C)c1	-6.3*	i	i	i	i	i	i	i	i
